Measured values: ChEMBL document CHEMBL2169766 (J Med Chem, 2012)

Legend:
[1] = molecular target: T1, 5-hydroxytryptamine receptor 3A (Homo sapiens, UniProt P46098); experiment: Displacement of [3H]granisetron from 5HT3A receptor expressed in HEK293 cells after 24 hrs by scintillation counting in presence of quipazine; assay type: cell-based
T1 sequence (P46098 whole entry): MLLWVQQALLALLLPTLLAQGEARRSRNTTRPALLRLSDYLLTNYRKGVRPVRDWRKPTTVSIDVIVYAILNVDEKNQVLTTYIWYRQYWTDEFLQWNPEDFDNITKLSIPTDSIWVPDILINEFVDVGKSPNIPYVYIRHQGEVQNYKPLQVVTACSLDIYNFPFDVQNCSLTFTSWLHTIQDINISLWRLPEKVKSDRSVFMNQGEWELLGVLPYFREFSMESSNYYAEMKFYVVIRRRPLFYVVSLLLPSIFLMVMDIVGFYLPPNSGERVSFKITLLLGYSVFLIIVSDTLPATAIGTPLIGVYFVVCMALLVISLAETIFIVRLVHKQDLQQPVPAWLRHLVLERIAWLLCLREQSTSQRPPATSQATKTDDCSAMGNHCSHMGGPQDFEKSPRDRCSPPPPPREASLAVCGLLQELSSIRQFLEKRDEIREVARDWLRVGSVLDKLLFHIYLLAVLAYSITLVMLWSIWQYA
Outline: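 Nonspecific binding defined with 1 mM quipazine. At least 24 h at 4 °C, GF/B filtration (0.3% PEI presoaked), scintillation counting. Hill-equation fit; Ki from IC50 via Cheng-Prusoff. At least three separate transfection plates.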

[2] = molecular target: 5-hydroxytryptamine receptor 2A (Homo sapiens) (UniProt P28223); experiment: Displacement of [125I] +/- DOI from recombinant human 5HT2A receptor expressed in HEK-293 cells at 0.1 uM after 60 mins; assay type: cell-based; details: HEK293
Outline: (§1)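 Single-point radioligand competition binding at an external contract lab. Reported as percent inhibition of control specific binding: 100 − (measured specific binding / control specific binding) × 100.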

HEK293 [3] = experiment: Selectivity ratio for recombinant human nACH alpha7 receptor expressed in HEK-293 cells to 5HT3A receptor expressed in HEK293 cells; assay type: cell-based
[4] = molecular target: 5-hydroxytryptamine receptor 1B (Rattus norvegicus) (UniProt P28564); experiment: Displacement of [125I] CYP from 5HT1B receptor in rat cerebral cortex at 0.1 uM after 120 mins; assay type: tissue-based; outline: as §1
HEK293 [5] = experiment: Selectivity ratio for recombinant human 5HT2C receptor expressed in HEK-293 cells to 5HT3A receptor expressed in HEK293 cells; assay type: cell-based
HEK293 [6] = experiment: Selectivity ratio for recombinant human 5HT6 receptor expressed in CHO cells to 5HT3A receptor expressed in HEK293 cells; assay type: cell-based
[7] = molecular target: 5-hydroxytryptamine receptor 7 (Homo sapiens) (UniProt P34969); experiment: Displacement of [3H]LSD from recombinant human 5HT7 receptor expressed in CHO cells at 0.1 uM after 120 mins; assay type: cell-based; outline: as §1
HEK293 [8] = experiment: Selectivity ratio for recombinant human 5HT4E receptor expressed in CHO cells to 5HT3A receptor expressed in HEK293 cells; assay type: cell-based
[9] = molecular target: 5-hydroxytryptamine receptor 1D (Rattus norvegicus) (UniProt P28565); experiment: Displacement of [3H]serotonin from recombinant rat 5HT1D receptor expressed in CHO cells at 0.1 uM after 60 mins; assay type: cell-based; outline: as §1
[10] = molecular target: GABA-A receptor; alpha-1/beta-2/gamma-2 (Homo sapiens) (UniProt P14867+P47870+P18507); experiment: Displacement of [3H]muscimol from recombinant human GABAA alpha1beta2gamma2 receptor expressed in CHO cells at 0.1 uM after 120 mins; assay type: cell-based; outline: as §1
HEK293 [11] = experiment: Selectivity ratio for recombinant human nACH alpha4beta2 receptor expressed in SH-SY5Y cells to 5HT3A receptor expressed in HEK293 cells; assay type: cell-based
Rattus norvegicus = species on record: Rattus norvegicus; experiment: Displacement of [3H]strychnine from glycine receptor in rat spinal cord at 0.1 uM after 15 mins; outline: as §1
[12] = molecular target: T2, 5-hydroxytryptamine receptor 2C (Homo sapiens) (UniProt P28335); experiment: Displacement of [125I] +/- DOI from recombinant human 5HT2C receptor expressed in HEK-293 cells at 0.1 uM after 60 mins; assay type: cell-based; details: HEK293; outline: as §1
T2 sequence (whole entry): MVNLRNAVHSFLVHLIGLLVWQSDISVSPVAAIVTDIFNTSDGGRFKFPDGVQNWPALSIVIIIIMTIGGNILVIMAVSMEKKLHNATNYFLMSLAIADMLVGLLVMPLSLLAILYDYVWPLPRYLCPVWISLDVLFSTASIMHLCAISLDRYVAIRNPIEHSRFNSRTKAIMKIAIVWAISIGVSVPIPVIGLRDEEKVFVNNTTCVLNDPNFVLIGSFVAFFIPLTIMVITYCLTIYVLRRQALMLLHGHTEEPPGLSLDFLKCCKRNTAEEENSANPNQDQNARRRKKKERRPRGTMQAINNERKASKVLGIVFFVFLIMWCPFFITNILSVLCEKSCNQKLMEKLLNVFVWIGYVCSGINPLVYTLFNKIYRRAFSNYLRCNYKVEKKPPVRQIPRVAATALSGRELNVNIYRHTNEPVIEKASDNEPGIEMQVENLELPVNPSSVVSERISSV

HEK293 [13] = experiment: Selectivity ratio for recombinant rat 5HT1D receptor expressed in CHO cells to 5HT3A receptor expressed in HEK293 cells; assay type: cell-based
HEK293 [14] = experiment: Selectivity ratio for glycine receptor in rat spinal cord to 5HT3A receptor expressed in HEK293 cells; assay type: cell-based
HEK293 [15] = experiment: Selectivity ratio for recombinant human 5HT2A receptor expressed in HEK-293 cells to 5HT3A receptor expressed in HEK293 cells; assay type: cell-based
HEK293 [16] = experiment: Selectivity ratio for recombinant human 5HT7 receptor expressed in CHO cells to 5HT3A receptor expressed in HEK293 cells; assay type: cell-based
HEK293 [17] = experiment: Selectivity ratio for recombinant human 5HT2C receptor expressed in HEK-293 to 5HT3A receptor expressed in HEK293 cells; assay type: cell-based
HEK293 [18] = experiment: Selectivity ratio for recombinant human GABAA alpha1beta2gamma2 receptor expressed in CHO cells to 5HT3A receptor expressed in HEK293 cells; assay type: cell-based
[19] = molecular target: 5-hydroxytryptamine receptor 2B (Homo sapiens) (UniProt P41595); experiment: Displacement of [125I] +/- DOI from recombinant human 5HT2B receptor expressed in CHO cells at 0.1 uM after 60 mins; assay type: cell-based; outline: as §1
[20] = molecular target: 5-hydroxytryptamine receptor 6 (Homo sapiens) (UniProt P50406); experiment: Displacement of [3H]LSD from recombinant human 5HT6 receptor expressed in CHO cells at 0.1 uM after 120 mins; assay type: cell-based; outline: as §1
[21] = molecular target: Neuronal acetylcholine receptor; alpha4/beta2 (Homo sapiens) (UniProt P17787+P43681); experiment: Displacement of [3H]cytisine from recombinant human nACH alpha4beta2 receptor expressed in SH-SY5Y cells at 0.1 uM after 120 mins; assay type: cell-based; outline: as §1
[22] = molecular target: 5-hydroxytryptamine receptor 4 (Homo sapiens) (UniProt Q13639); experiment: Displacement of [3H]GR113808 from recombinant human 5HT4E receptor expressed in CHO cells at 0.1 uM after 60 mins; assay type: cell-based; outline: as §1
[23] = molecular target: T3, 5-hydroxytryptamine receptor 1A (Homo sapiens) (UniProt P08908); experiment: Displacement of [3H]8-OH-DPAT from recombinant human 5HT1A receptor expressed in HEK-293 cells at 0.1 uM after 60 mins; assay type: cell-based; details: HEK293; outline: as §1
T3 sequence (whole entry): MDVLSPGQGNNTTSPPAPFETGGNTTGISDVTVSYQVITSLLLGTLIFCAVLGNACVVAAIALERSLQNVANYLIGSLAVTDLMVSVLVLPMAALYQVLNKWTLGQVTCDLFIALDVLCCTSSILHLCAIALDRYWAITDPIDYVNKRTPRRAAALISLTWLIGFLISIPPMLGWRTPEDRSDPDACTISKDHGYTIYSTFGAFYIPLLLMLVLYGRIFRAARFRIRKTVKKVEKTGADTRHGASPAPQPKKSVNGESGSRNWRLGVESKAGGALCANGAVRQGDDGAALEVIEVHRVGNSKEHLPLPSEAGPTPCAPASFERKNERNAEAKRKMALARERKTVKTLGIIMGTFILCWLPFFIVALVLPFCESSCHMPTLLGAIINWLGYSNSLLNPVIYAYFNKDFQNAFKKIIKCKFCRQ

HEK293 [24] = experiment: Selectivity ratio for recombinant human 5HT1A receptor expressed in HEK-293 to 5HT3A receptor expressed in HEK293 cells; assay type: cell-based
HEK293 [25] = experiment: Selectivity ratio for 5HT1B receptor in rat cerebral cortex to 5HT3A receptor expressed in HEK293 cells; assay type: cell-based
[26] = molecular target: Neuronal acetylcholine receptor subunit alpha-7 (Homo sapiens) (UniProt P36544); experiment: Displacement of [3H]epibatidine from recombinant human nACH alpha7 receptor expressed in HEK-293 cells at 0.1 uM after 120 mins; assay type: cell-based; details: HEK293
Chain of Neuronal acetylcholine receptor subunit alpha-7 (Homo sapiens) (P36544 whole entry): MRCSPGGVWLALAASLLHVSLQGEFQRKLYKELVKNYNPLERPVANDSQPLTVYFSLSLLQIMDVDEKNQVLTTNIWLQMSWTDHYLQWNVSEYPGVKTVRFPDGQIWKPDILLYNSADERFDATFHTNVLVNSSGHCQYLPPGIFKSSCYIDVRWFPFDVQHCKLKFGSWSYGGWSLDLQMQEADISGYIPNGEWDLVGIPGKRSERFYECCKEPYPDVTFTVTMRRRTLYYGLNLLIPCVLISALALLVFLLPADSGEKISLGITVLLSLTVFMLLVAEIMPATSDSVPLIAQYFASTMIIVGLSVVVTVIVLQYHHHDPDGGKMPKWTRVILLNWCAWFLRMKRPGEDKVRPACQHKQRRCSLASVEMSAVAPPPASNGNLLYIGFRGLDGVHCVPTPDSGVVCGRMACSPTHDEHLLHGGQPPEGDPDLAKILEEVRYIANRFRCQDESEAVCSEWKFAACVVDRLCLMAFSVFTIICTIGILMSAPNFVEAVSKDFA

Chain of 5-hydroxytryptamine receptor 2B (Homo sapiens) (P41595 whole entry): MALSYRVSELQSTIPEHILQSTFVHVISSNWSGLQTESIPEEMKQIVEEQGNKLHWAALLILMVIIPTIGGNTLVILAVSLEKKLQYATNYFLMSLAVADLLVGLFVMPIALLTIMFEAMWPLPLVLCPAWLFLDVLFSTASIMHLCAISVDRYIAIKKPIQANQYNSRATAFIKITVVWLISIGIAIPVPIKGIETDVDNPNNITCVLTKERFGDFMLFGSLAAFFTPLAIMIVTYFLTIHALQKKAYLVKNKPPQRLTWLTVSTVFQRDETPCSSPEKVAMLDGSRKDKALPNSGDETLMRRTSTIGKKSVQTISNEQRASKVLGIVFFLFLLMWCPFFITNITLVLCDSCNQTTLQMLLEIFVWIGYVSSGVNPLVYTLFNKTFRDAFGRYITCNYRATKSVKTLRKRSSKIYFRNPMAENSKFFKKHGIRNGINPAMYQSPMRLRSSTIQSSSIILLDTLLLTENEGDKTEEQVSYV
Chain of 5-hydroxytryptamine receptor 1B (Rattus norvegicus) (P28564 whole entry): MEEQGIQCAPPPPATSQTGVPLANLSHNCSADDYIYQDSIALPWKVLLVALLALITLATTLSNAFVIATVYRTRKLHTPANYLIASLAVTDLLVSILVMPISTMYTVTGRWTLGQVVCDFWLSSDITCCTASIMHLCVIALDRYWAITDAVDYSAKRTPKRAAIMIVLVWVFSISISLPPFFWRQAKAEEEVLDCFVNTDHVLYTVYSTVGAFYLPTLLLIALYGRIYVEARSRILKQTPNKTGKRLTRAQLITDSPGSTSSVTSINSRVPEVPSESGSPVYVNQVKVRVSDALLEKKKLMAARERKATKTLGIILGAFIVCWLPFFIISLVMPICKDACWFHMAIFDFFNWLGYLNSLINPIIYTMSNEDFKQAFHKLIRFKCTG
Chain of 5-hydroxytryptamine receptor 2A (Homo sapiens) (P28223 whole entry): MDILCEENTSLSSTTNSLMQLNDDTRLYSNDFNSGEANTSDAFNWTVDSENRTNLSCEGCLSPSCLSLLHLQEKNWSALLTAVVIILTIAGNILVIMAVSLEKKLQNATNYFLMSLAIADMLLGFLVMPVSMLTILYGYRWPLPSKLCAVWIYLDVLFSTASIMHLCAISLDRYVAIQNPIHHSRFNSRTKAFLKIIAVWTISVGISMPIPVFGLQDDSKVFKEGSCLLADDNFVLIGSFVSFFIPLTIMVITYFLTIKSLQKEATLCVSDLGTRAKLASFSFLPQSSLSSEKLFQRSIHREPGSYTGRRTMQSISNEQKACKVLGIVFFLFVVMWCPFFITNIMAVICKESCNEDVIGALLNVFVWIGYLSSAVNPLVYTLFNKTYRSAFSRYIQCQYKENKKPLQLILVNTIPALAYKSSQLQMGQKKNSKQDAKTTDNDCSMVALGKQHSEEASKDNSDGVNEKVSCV
Chain of 5-hydroxytryptamine receptor 4 (Homo sapiens) (Q13639 whole entry): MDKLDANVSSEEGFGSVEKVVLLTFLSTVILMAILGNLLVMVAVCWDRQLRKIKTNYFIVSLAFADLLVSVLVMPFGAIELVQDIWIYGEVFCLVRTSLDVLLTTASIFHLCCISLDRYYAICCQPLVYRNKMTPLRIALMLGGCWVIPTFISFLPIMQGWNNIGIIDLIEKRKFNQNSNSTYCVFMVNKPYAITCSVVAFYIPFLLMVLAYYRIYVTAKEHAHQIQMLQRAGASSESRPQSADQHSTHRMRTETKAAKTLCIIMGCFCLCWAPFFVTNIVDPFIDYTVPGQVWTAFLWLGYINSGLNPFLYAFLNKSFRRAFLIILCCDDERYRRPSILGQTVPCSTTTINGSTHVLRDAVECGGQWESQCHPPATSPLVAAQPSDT
Chain of 5-hydroxytryptamine receptor 6 (Homo sapiens) (P50406 whole entry): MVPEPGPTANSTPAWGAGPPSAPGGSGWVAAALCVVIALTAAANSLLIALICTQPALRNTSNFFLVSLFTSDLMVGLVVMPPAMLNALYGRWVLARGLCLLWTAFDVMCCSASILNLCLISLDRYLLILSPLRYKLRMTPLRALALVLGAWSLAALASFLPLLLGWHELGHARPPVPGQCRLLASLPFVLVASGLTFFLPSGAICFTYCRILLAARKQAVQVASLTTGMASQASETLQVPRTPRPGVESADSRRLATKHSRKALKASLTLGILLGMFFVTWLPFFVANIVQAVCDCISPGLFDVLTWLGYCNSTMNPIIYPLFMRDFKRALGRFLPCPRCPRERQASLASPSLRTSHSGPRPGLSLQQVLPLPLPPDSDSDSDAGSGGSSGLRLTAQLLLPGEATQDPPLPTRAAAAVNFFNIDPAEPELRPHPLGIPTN
Chain of 5-hydroxytryptamine receptor 1D (Rattus norvegicus) (P28565 whole entry): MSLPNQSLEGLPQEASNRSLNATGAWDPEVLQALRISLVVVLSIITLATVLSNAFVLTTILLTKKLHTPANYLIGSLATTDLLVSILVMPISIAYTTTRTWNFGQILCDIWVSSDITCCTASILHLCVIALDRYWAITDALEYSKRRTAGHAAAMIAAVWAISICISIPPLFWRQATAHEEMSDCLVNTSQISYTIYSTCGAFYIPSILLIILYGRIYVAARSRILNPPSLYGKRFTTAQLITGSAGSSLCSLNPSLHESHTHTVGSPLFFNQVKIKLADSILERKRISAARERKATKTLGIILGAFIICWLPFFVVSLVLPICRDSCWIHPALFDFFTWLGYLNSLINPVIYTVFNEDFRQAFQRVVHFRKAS
Chain of 5-hydroxytryptamine receptor 7 (Homo sapiens) (P34969 whole entry): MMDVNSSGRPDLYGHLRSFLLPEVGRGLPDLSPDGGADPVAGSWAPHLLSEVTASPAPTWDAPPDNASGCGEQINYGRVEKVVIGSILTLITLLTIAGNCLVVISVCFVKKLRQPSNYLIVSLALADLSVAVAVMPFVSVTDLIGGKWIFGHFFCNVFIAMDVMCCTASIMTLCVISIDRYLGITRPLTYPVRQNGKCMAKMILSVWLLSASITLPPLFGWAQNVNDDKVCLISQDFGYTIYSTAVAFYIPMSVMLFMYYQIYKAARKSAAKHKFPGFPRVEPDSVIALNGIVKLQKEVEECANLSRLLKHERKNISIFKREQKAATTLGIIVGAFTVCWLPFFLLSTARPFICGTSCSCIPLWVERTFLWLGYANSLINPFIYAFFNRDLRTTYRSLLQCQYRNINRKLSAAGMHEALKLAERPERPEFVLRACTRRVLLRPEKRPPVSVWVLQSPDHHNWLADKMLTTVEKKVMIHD

SMILES: CN1CCN(c2ccc3cccc(N)c3n2)CC1
- Ki [1]: 331 nM

SMILES: CNc1nc(N2CCN(C)CC2)nc2ccccc12
- Ki [1]: 2.95 nM

SMILES: CNc1nc(N2CC3CCCNC3C2)nc2ccc(Cl)cc12 (stereo not drawn)
- Ki [1]: 3550 nM

SMILES: CN1CCN(c2cnc3ccccc3n2)CC1
- Ki [1]: 4.68 nM

SMILES: CN1CCN(c2ccc3ccccc3c2)CC1
- Ki [1]: 537 nM

SMILES: CN1CCN(c2cnc3ccccc3c2)CC1
- Ki [1]: 407 nM

SMILES: CN1CCN(c2nc(NCc3ccc(N)cc3)c3cc(Cl)ccc3n2)CC1
- Ki [1]: 2.69 nM

SMILES: CNc1nc(NCCC2CCN(C)C2)nc2ccc(Cl)cc12 (stereo not drawn)
- Ki [1]: 11700 nM

SMILES: CN1CCN(c2nc(N)c3ccccc3n2)CC1
- inhibition [2]: < 15%
- Selectivity ratio (HEK293 [3]): 1000
- inhibition [4]: < 15%
- Selectivity ratio (HEK293 [5]): 1000
- Selectivity ratio (HEK293 [6]): 1000
- Ki [1]: 0.0513 nM
- inhibition [7]: < 15%
- Selectivity ratio (HEK293 [8]): 1000
- inhibition [9]: < 15%
- inhibition [10]: < 15%
- Selectivity ratio (HEK293 [11]): 1000
- inhibition (Rattus norvegicus): < 15%
- inhibition [12]: < 15%
- Selectivity ratio (HEK293 [13]): 1000
- Selectivity ratio (HEK293 [14]): 1000
- Selectivity ratio (HEK293 [15]): 1000
- Selectivity ratio (HEK293 [16]): 1000
- Selectivity ratio (HEK293 [17]): 1000
- Selectivity ratio (HEK293 [18]): 1000
- inhibition [19]: 43%
- inhibition [20]: < 15%
- inhibition [21]: < 15%
- inhibition [22]: < 15%
- inhibition [23]: < 15%
- Selectivity ratio (HEK293 [24]): 1000
- Selectivity ratio (HEK293 [25]): 1000
- inhibition [26]: 31%

SMILES: CNc1nc(N2CCCN(C)CC2)nc2ccc(Cl)cc12
- Ki [1]: 18.2 nM

SMILES: CNc1nc(N2CCN(C)CC2)cc2ccccc12
- Ki [1]: 5.89 nM

SMILES: CNc1nc(N2CC(N(C)C)C2)nc2ccc(Cl)cc12
- Ki [1]: 468 nM

SMILES: CN1CCN(c2nc(NCc3ccccc3)c3cc(Cl)ccc3n2)CC1
- Ki [1]: 13.8 nM

SMILES: CN1CCN(c2ncc3ccccc3n2)CC1
- Ki [1]: 1.35 nM

SMILES: CNc1nc(N2CCN(C)CC2)nc2ccc(Cl)cc12
- Ki [1]: 1.12 nM

SMILES: CN1CCN(c2nc(NCc3ccoc3)c3cc(Cl)ccc3n2)CC1
- Ki [1]: 2.82 nM

SMILES: CN1CCN(c2nc(O)c3cc(Cl)ccc3n2)CC1
- Ki [1]: 575 nM

SMILES: CNc1cc(N2CCN(C)CC2)nc2ccccc12
- Ki [1]: 13.5 nM

SMILES: CN1CCN(c2nc(NCC3CCCCC3)c3cc(Cl)ccc3n2)CC1
- Ki [1]: 16600 nM

SMILES: CN1CCN(c2cc3ccccc3c(N)n2)CC1
- Ki [1]: 219 nM

SMILES: CN1CCN(c2ccc3ccccc3n2)CC1
- Ki [1]: 0.457 nM

SMILES: CC(C)Nc1nc(N2CCN(C)CC2)nc2ccc(Cl)cc12
- Ki [1]: 166 nM

SMILES: CNc1nc(N2CC[C@H](N)C2)nc2ccc(Cl)cc12
- Ki [1]: 2340 nM

SMILES: CN1CCN(c2cc(N)c3ccccc3n2)CC1
- Ki [1]: 1.45 nM

SMILES: CN1CCN(c2ncc3cc(Cl)ccc3n2)CC1
- Ki [1]: 7.41 nM

SMILES: CN1CCN(c2nc(N)c3cc(Cl)ccc3n2)CC1
- Ki [1]: 12 nM

SMILES: CN1CCN(c2ccc3c(N)cccc3n2)CC1
- Ki [1]: 204 nM

SMILES: CN1CCN(c2nc(N(C)C)c3cc(Cl)ccc3n2)CC1
- Ki [1]: 6.61 nM

SMILES: CN1CCN(c2cc3ccccc3cn2)CC1
- Ki [1]: 1.62 nM

SMILES: CN1CCN(c2nc(NCCO)c3cc(Cl)ccc3n2)CC1
- Ki [1]: 14.8 nM

SMILES: CN1CCN(c2nc(NCCc3ccccc3)c3cc(Cl)ccc3n2)CC1
- Ki [1]: 79.4 nM

SMILES: CN1CCN(c2nc3ccccc3c(=O)[nH]2)CC1
- Ki [1]: 46.8 nM
